Most compounds without a hit are left out; they make up all but 2.2% or so of the library.
rCAG RNA binder = molecules binding r(CAG) RNA repeats. r(CAG) RNA repeat, TO-PRO-1 dye displacement fluorescence. inhibition, % at 3 µM. hit rate 1.3% among 370,000;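 active = inhibition above the plate cutoff, the mean of all test compounds on that plate plus 3 SD, cut at about 35% in these data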;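 note: higher means more dye released from RNA so lower well fluorescence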
ARFGAP1 inh = inhibitors of rat ARFGAP1; hit rate 0.26% among 360,000; Arfgap1-stimulated ARF1 GTP hydrolysis, GDP FP detection; Q62848; inhibition, % at 16.5 µM;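 active = inhibition above a per-plate limit, mean inhibition of low control wells plus 3 SD, cut at about 25% in these data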
Target sequence (Q62848 1-136 limits assumed): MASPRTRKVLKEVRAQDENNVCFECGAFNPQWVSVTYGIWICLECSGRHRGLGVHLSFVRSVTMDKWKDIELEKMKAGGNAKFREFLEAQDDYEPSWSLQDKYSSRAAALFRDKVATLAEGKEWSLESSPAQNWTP
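Material: truncated rat Arfgap1 GAP domain; Incubation: compound-enzyme preincubation 20 min, reaction 120 min, detection 60 min, 25 °C; Read-out: percent inhibition of Arfgap1-stimulated GTP hydrolysis; Technique: FP, GDP Alexa 633 tracer displaced from anti-GDP antibody, 620/688 nm; Controls: No-Arfgap1 wells (100%) versus DMSO full-reaction wells (0%); Replication: single well per compound.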
NadD inh = blocks S. aureus nicotinate mononucleotide adenylyltransferase; inhibition, % at 20 µM; hit rate 0.78% among 360,000; purified NadD enzyme, colorimetric absorbance read-out; in the data active = inhibition above about 26%
ASAP1 GAP inh = ASAP1 ArfGAP inhibition; ASAP1-stimulated ARF1 GTP hydrolysis, GDP FP detection; inhibition, % at 16.5 µM; hit rate 0.19% among 360,000; AID 624377; in the data active = inhibition above about 25%
Target sequence (Q9ULH1 325-724 limits assumed): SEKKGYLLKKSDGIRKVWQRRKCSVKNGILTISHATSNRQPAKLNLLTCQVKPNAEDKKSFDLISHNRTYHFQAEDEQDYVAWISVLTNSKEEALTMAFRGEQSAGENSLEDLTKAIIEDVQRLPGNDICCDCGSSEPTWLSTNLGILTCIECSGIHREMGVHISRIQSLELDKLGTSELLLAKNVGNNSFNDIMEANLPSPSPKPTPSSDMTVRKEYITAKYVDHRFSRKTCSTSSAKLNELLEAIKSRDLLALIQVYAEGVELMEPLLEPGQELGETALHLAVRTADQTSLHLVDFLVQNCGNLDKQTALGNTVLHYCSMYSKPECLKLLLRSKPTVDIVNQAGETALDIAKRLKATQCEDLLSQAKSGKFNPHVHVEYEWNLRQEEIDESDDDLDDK
NadD inh conf = confirmation of Staphylococcus aureus NadD inhibitors; AID 624309; hit rate 13% among 2,000; inhibition, % at 20 µM; shares compounds with NadD inh; purified S. aureus NadD, colorimetric enzyme assay; in the data active = inhibition mostly above about 42%, no sharp cut-off; inactive = mostly below about 42%
Each line names hits and unclear results; the compound was inactive in the other large screens (follow-up assays come after a bar, where shown).

N#CC1=C(S)N=C(N)C(c2nc(-c3ccccc3)cs2)C12CCCCC2 (centres undefined)	NadD inh 52 | NadD inh conf 75
CCOC(=O)[C@]12CCCCC/C=C\1N(Cc1ccc(OC)cc1)C(=O)[C@H]2CC(=O)NCCc1ccccc1OC	none (no result: ARFGAP1 inh, NadD inh, ASAP1 GAP inh)
Cc1ccccc1C(=O)Nc1nnc(CC(=O)N/N=C/c2cn(Cc3ccccc3)c3ccccc23)s1	NadD inh 45 | NadD inh conf inactive
COc1ccc2nc(N3C(=O)/C(=C/c4ccccc4)NC3=S)sc2c1	NadD inh 44.0 | NadD inh conf inactive
COc1cccc(OC)c1C(=O)NC(=S)NNC(=O)[C@H]1C[C@@H]1c1ccccc1	none
COc1cc(NC(=O)CSc2ncnc3sc4c(c23)CCC(C)C4)c(C(=O)O)cc1OC (centres undefined)	NadD inh 36 | NadD inh conf inactive
O=C(N[C@H](C(=O)N1CCC[C@H]1C(=O)NC1CCCC1)C1CCCCC1)c1ccc(Cl)cc1Cl	none (no result: NadD inh)
CN(C)/C=C(\C=N\OCc1ccc(Cl)cc1Cl)C(=O)Nc1ccc(Cl)c(Cl)c1	NadD inh 29 | NadD inh conf inactive
COc1cccc(-c2cc(N3CCN(C(=O)c4ccoc4)CC3)n3nc(-c4cccc(Cl)c4)cc3n2)c1	NadD inh 37 | NadD inh conf inactive
O=C(Nc1nc(-c2ccco2)c(-c2ccco2)s1)c1ccc(F)cc1F	NadD inh 41 | NadD inh conf inactive
COc1ccccc1N1CCN(c2nc3ccccc3nc2C(C#N)C(=O)OC(C)C)CC1 (centres undefined)	NadD inh 36.6 | NadD inh conf inactive
C=CCN1C(=O)[C@@H](CC(=O)NCCc2ccccc2OC)[C@]2(C(=O)OC)CCCCC=C12	none (no result: ARFGAP1 inh, NadD inh, ASAP1 GAP inh)
O=C(COc1ccc(-c2ccccc2)cc1)N/N=C/c1cc(O)ccc1Br	NadD inh 31 | NadD inh conf inactive
C=C(C)[C@@H]1CC[C@]2(C(=O)O)CC[C@]3(C)C(CCC4[C@@]5(C)CC[C@H](O)C(C)(C)C5CC[C@]43C)C12 (some centres undefined)	none
O=C1C(Cc2ccccc2)Nc2ncnc(N3CCN(c4ccccc4)CC3)c2N1Cc1ccccc1 (centres undefined)	none
COc1ccccc1C1(O)C(=O)Nc2ccccc21 (centres undefined)	none
Cc1cc(C(=O)O)c(C)o1	none (no result: ARFGAP1 inh, NadD inh, ASAP1 GAP inh)
N#CC1=C(S)N(c2ccccc2)C(c2ccc(-c3cccc(Cl)c3)o2)NC1=O (centres undefined)	NadD inh 42 | NadD inh conf inactive
C/C(=N/NC(=O)Cc1cccs1)c1cccc([N+](=O)[O-])c1	none (no result: ARFGAP1 inh, NadD inh, ASAP1 GAP inh)
CCOc1ccc(CCN2C(=O)C(=O)N([C@@H](Cc3ccc(O)cc3)CN3CCC[C@@H]3CN3C(=O)C(=O)NC[C@@H]3Cc3ccccc3)C[C@@H]2Cc2ccccc2)cc1	NadD inh 29 | NadD inh conf inactive
O=C(NC(Cc1c[nH]c2ccccc12)C(=O)N/N=C/c1cccc2ccccc12)c1cccs1 (centres undefined)	NadD inh 37 | NadD inh conf inactive
CC(C)(C)S(=O)N1Cc2cc(C(=O)NCc3ccc(Oc4ccccc4)cc3)nc(-c3cccc(-c4cc5ccccc5o4)c3)c2[C@H]1CCO (some centres undefined)	NadD inh 35 | NadD inh conf inactive
CC(=O)OC12CCCN(C1)/C(=C/c1cccc(N(C)C)c1)C2 (centres undefined)	none (no result: ARFGAP1 inh, NadD inh, ASAP1 GAP inh)
O=C1CC(/C=C/c2ccccn2)=Nc2ccccc2N1	none
CC(C)C[C@H]1CNC(=S)N1CC1CCCN1C[C@H](Cc1ccccc1)N1C[C@H](Cc2ccc(O)cc2)N(CC2CCCCC2)C1=S (some centres undefined)	NadD inh 32 | NadD inh conf inactive
Cc1ccc2nc3c(cc(S(=O)(=O)c4ccccc4)c(=N)n3Cc3ccco3)c(=O)n2c1	NadD inh 31 | NadD inh conf inactive
Cc1ccc(-c2csc(N3CCN(S(=O)(=O)c4ccc5c(c4)NC(=O)CO5)CC3)n2)cc1	NadD inh 38.7 | NadD inh conf inactive
N#CC1=C(S)N=C(N)C(c2nc(-c3ccccc3)cs2)C12CCCC2 (centres undefined)	NadD inh 52 | NadD inh conf 73
CN(C)C(=O)c1ccc2c(c1[N+](=O)[O-])C(=O)c1ccccc1C2=O	none
COc1ccc(-n2c(SCc3ccc([N+](=O)[O-])cc3)nnc2-c2ccccc2)cc1	none
CCOc1ccc(S(=O)(=O)Nc2ccc(C(=O)N/N=C/c3c(C)nn(-c4ccccc4)c3N3CCCC3)cc2)cc1	NadD inh 33.3 | NadD inh conf inactive
O=C(CN1CCc2onc(-c3ccc(-n4cc(C5=CCCCC5)nn4)cc3)c2C1=O)N1CCOCC1	none (no result: ARFGAP1 inh, NadD inh, ASAP1 GAP inh)
Cc1ccc(-c2cc(C(=O)NN=Cc3ccc(F)cc3)[nH]n2)cc1C	none (no result: ARFGAP1 inh, NadD inh, ASAP1 GAP inh)
N#Cc1sc2nc(-c3ccccc3)cc(-c3ccco3)c2c1N	NadD inh 32 | NadD inh conf inactive
COc1cc(C(c2oc(CO)cc(=O)c2O)c2oc(CO)cc(=O)c2O)cc(OC)c1OC	none
CCOC(=O)c1oc2ccccc2c1NC(=O)CCl	none
COC(=O)CCCC1=CC2=CC(=O)C(C)(OC(=O)c3cccs3)C(=O)C2=CN1c1ccccc1 (centres undefined)	none
Cc1ccc(-c2cc(-c3ccc(F)cc3)c(C#N)c(N)n2)o1	NadD inh 65 | NadD inh conf inactive
Cc1cccc(N(CC(=O)N2CCN(c3ccccc3F)CC2)S(C)(=O)=O)c1	none
Cc1ccccc1-c1ccc2c(c1)[C@@H]1C[C@H](N(C)CC3CCCCC3)[C@H]([C@H](C)O)CN1CC2	none (no result: NadD inh)
Cc1ccc(-c2cc(-c3ccc(C)o3)nc(N)c2C#N)cc1	NadD inh 58 | NadD inh conf 62
COc1ccc2c(c1)N(C)/C(=C1/SC(=NCc3ccccc3)N(c3ccccc3)C1=O)S2	NadD inh 31 | NadD inh conf inactive
CC1(c2ccccc2)CC(C)(C)n2c(O)c(C3=NC(=S)NC3=O)c3cccc1c32 (centres undefined)	NadD inh 33 | NadD inh conf inactive
CCCCC1=CC2=CC(=O)C(C)(OC(=O)c3cccs3)C(=O)C2=CO1 (centres undefined)	rCAG RNA binder 37, NadD inh 32 | NadD inh conf 47
Oc1c(Br)cc(Br)cc1C=Nc1ccc2[nH]ncc2c1	NadD inh 30 | NadD inh conf inactive
Cc1cccc(C)c1NC(=O)C(c1ccccc1OC(F)(F)F)N1CCN(C)CC1 (centres undefined)	none (no result: NadD inh)
CCC(C)(C)C1CCC2(CC1)NC(=O)N(CC(=O)NC(C)CCc1ccccc1)C2=O (centres undefined)	NadD inh 48 | NadD inh conf inactive

Source: PubChem BioAssay
